Screens as filed in PubChem BioAssay.
This is a sample that favours compounds with a hit; in the whole collection about 1.5% have one here.
MEX-5 binding: MEX-5 zinc finger RNA-binding disruptors – biochemical, C. elegans, fluorescence polarization, MLPCN library, primary screen. Zinc finger protein mex-5 (Caenorhabditis elegans), Q9XUB2. MEX-5/FITC-TCR2 RNA binding; active compounds read low. activity score (negative = inhibition of binding), % at 10 µM. actives 0.38% (n = 300,000). AID 1832, 2009;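 active = inhibition past about -25% in most replicates, and total fluorescence under double the plate's negative control median, limit read from the data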;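 also: 0% = DMSO and -100% = 5 µM competing unlabeled TCR2 RNA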
core dimer inh: inhibitors of HCV core protein dimerization, primary screen, biochemical, TR-FRET, high-throughput. TR-FRET GST/Flag-core106 dimerization, 1536-well. inhibition, % at 5 µM. actives 0.33% (n = 300,000). AID 1899, 2009;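 active = inhibition above the mean of all tested compounds plus 3 SD, set per screening campaign, cut at about 45% in these data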
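test system = GST/Flag-tagged HCV core106 proteins | probe or stimulus = Eu donor and XL665 acceptor anti-tag antibodies | times = compound-protein-antibody incubation 4 h at 22.5 °C | signal = TR-FRET, excitation 340 nm, emission 617 and 671 nm | measure = percent inhibition of core106 dimerization signal | controls = wells lacking GST-core106 and wells with excess unlabelled core106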
NRP1-CendR mod: modulators of CendR peptide binding to NRP-1, primary screen, biochemical, fluorescence polarization, uHTS; FAM-RPARPAR peptide binding to NRP-1; inhibition, % at 25 µM; actives 0.85% (n = 360,000);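 active = inhibition or corrected inhibition above about 18%, plus a signal ratio from 0.5 to 1.5, limit read from the data, passing the limit was not always enough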
Target sequence (O14786 whole entry, looked up): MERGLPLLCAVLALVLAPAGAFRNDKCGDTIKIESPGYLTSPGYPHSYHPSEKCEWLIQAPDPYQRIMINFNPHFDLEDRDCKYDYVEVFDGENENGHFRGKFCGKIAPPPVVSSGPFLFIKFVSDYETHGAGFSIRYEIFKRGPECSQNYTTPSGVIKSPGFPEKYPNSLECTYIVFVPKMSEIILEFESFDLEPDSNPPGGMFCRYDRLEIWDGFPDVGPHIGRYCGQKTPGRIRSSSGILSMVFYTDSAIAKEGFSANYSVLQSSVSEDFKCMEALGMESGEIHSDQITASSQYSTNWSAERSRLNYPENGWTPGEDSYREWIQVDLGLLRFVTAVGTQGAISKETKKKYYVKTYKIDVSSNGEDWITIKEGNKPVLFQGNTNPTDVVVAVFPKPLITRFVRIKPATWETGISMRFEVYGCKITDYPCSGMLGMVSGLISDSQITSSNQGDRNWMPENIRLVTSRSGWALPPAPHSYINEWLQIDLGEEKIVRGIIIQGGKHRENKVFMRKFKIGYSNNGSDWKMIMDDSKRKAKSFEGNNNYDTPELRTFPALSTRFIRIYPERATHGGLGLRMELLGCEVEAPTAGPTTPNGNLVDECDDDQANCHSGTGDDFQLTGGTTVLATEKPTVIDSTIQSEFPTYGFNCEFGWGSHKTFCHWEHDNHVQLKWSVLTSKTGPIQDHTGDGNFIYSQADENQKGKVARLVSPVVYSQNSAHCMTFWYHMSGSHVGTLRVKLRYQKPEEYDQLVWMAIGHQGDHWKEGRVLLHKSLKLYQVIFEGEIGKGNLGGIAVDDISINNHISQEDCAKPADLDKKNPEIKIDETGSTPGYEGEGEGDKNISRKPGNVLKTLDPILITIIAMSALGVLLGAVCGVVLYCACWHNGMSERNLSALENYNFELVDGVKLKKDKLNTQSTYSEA
DNA FID counter: compounds displacing fluorescent DNA intercalator, primary screen, artefact control for HCV NS3 helicase inhibitor project, biochemical, FID fluorescence; DNA fluorescent intercalator displacement; actives 0.17% (n = 290,000); inhibition, % at 7.9 µM; AID 1845, 2009; in the data active = inhibition above about 37%;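 also: 0% = vehicle and 100% = reference compound; higher means more ethidium bromide displaced from hairpin DNA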
An asterisk follows results filed as active; / = no result given.

SMILES	MEX-5 binding	core dimer inh	NRP1-CendR mod	DNA FID counter
OC(CCc1ccncc1)c1ccccc1 (stereo unspecified)	1	-17	-3	/
CCOC(=O)N1CCN(S(=O)(=O)c2ccc(C(=O)Nc3sc4c(c3C(N)=O)CC(C)(C)NC4(C)C)cc2)CC1	-1	-23	0	41*
O=C(NC(C(=O)c1ccccc1)c1ccccc1)c1ccccc1 (stereo unspecified)	/	/	9	/
CC1(C(=O)NS(=O)(=O)c2ccc(F)cc2F)CCN1C(=O)CCc1ccccc1 (stereo unspecified)	/	/	0	/
CCSc1nnc(-c2cnn(-c3ccccc3)c2-n2cccc2)n1C	0	10	44*	-42
CC(C)CNc1ncnc2c1ncn2[C@H]1CN(Cc2ccc(C(=O)O)cc2)C[C@@H](CO)O1	/	/	-1	/
Cc1[nH][nH]c(=O)c1C(c1ccc(-c2ccccc2C(=O)O)o1)c1c(C)[nH][nH]c1=O	-35*	1	3	1
CCC(C)N(C)Cc1cccc(C2(O)CCN(S(=O)(=O)c3ccc(F)c(C)c3)CC2)c1 (stereo unspecified)	-1	-6	-12	38*
O=C(c1ncn(Cc2ccccc2)c1C(=O)N1CCN(c2ccccc2)CC1)N1CCN(c2ccccc2)CC1	/	/	7	/
Cc1ccc(C(=O)Nc2nc(-c3ccc([N+](=O)[O-])cc3)cs2)o1	0	52*	-9	4
N=c1c2c(-c3ccccc3)c(-c3ccccc3)n(Cc3ccccc3)c2ncn1CCO	0	-5	-9	37*
COc1ccc(C(C#N)CC(=O)c2ccc(OCc3ccccc3)c(OC)c2)cc1OC (stereo unspecified)	/	/	-6	/
COc1ccc(-c2c(-c3cc(OC)cc(OC)c3)n(C)c3ccc(Br)cc23)cc1	/	/	1	/
COc1ccc(-n2nc3c(N)n[nH]c3cc2=O)cc1	-7	11	29*	-1
Cc1ccc2c(c1)-c1cc(C)nn1C(c1sccc1C)N2 (stereo unspecified)	0	4	27*	-6
O=C(CCN1C(=O)/C(=C/c2ccccc2)SC1=S)Nc1ccccn1	3	8	4	2
CC(=O)Nc1ccc2nc3c(=O)n(C)c(=O)n(C)c3nc2c1	-13	17	42*	2
COc1ccccc1N1CCN(c2ccc3c(c2)S(=O)(=O)c2cccc(C(=O)NCc4cccc(F)c4)c2C3=O)CC1	/	/	-17	/
O=c1c(Br)ccc(Br)cc1Br	/	/	-11	/
COC(=O)c1c(NC(=O)CN2CCC3(O)CCCCC3C2c2cc(OC)ccc2OC)sc(C)c1C (stereo unspecified)	1	-2	27*	-29
CCC(C)CN1C(=O)CSCC1(C)C(=O)Nc1ccc2c(c1)OCCO2 (stereo unspecified)	/	/	22	/
Cc1cc(C)nc(NS(=O)(=O)c2ccc(NC(=O)c3nn(-c4ccccc4)ccc3=O)cc2)n1	3	0	7	-14
COc1cc2c(cc1OC)C1Cc3ccc(OC)c(OC)c3CN1CC2 (stereo unspecified)	-1	-1	2	-13
Cc1ccccc1CC(=O)Nc1ccc2c(c1)c(=O)n(C)n2-c1cccs1	/	/	27*	/
CN1CCN(CC(=O)c2ccccc2F)CC1	-4	-13	17*	10
SMILES	MEX-5 binding	core dimer inh	NRP1-CendR mod	DNA FID counter
CC(C)CC(=NNC(=O)c1ccncc1)c1cc(Cl)ccc1O	/	/	-127	/
Cc1ccc(Nc2c(-c3ccccc3O)nc3ncccn23)cc1	2	-4	25*	-6
O=C(c1ccccc1F)N1CCN(Cc2ccccc2F)CC1	-1	2	29*	-2
CNC(=O)C1CC(=O)N(c2ccc(OCC(=O)Nc3ccc(F)cc3)cc2)C1 (stereo unspecified)	/	/	-9	/
COc1cccc(CNc2nc3cc(-c4cccc(C(=O)NCCO)c4)sc3c(=O)n2C)c1	/	/	-7	/
COc1ccccc1N1C(=O)C(Cl)=C(Nc2ccccc2O)C1=O	-29*	/	-68	-10
Nc1ncnc(Nc2ccc(F)cc2)n1	4	3	6	0
CCOC(=O)Cc1ccc(NS(=O)(=O)c2ccc(SC)cc2)cc1	4	5	25*	-17
Cc1ccccc1-n1c(SCC(=O)N2CCC(C(=O)O)CC2)nnc1-c1ccncc1	2	-2	-2	-31
